# Source: ChEMBL document CHEMBL3621107, “Ring fusion strategy for synthesis and lead optimization of sulfur-substituted anthra[1,2-c][1,2,5]thiadiazole-6,11-dione derivatives as promising scaffold of antitumor agents” (Eur J Med Chem, 2015)
# Assays:
# Assay type in all cases: functional
# HOP-92 = assay: Cytotoxicity against human HOP92 cells after 48 hrs by SRB assay; conditions: HOP-92, 48 h
# Method in brief: (§1)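 NCI-60 human tumour cell panel screen, second stage, run by the NCI Developmental Therapeutics Program. Compounds were tested at five concentrations (0.01, 0.1, 1, 10 and 100 μM). Percentage growth was plotted against log10 concentration for each cell line. GI50, TGI and LC50 were taken from these dose-response curves.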
# OVCAR-8 = assay: Cytotoxicity against human OVCAR8 cells after 48 hrs by SRB assay; conditions: OVCAR-8, 48 h; for CC50: read-out: LC50 (the source's name)
# Method in brief: (§2)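 Second-stage NCI-60 panel run by the NCI Developmental Therapeutics Program, covering nine tumour subpanels. Five concentrations were tested: 0.01, 0.1, 1, 10 and 100 μM. Percentage growth at each level was plotted against log10 drug concentration. GI50, TGI and LC50 were read from these dose-response curves. Subpanel MID values were divided into the full-panel MID to give selectivity ratios.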
# NCI-H460 = assay: Cytotoxicity against human NCI-H460 cells after 48 hrs by SRB assay; conditions: NCI-H460, 48 h; method in brief: as §2
# [1] = Cytotoxicity against human non-small cell lung cancer cells assessed as growth inhibition after 48 hrs by SRB assay; conditions: Cancer cell lines
# Method in brief: (§3)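 Values come from the NCI-60 five-dose panel (0.01–100 µM). The subpanel MID is the mean GI50 over the lines of that tumour subpanel. The selectivity ratio is the full-panel MID divided by the subpanel MID; 3–6 is rated moderate and >6 high.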
# BT-549 = assay: Cytotoxicity against human BT549 cells after 48 hrs by SRB assay; conditions: BT-549, 48 h; method in brief: as §1
# [2] = Cytotoxicity against human CNS cancer cells assessed as growth inhibition after 48 hrs by SRB assay; conditions: Cancer cell lines
# Method in brief: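 NCI-60 five-dose data (0.01–100 μM) were grouped by tumour subpanel. A subpanel mean (MID) of GI50 was computed for the CNS cancer lines. A selectivity ratio was obtained as full-panel MID divided by subpanel MID: 3–6 counts as moderate, >6 as high.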
# CAKI-1 = assay: Cytotoxicity against human Caki1 cells after 48 hrs by SRB assay; conditions: CAKI-1, 48 h; method in brief: as §1
# MDA-MB-468 = assay: Cytotoxicity against human MDA-MB-468 cells after 48 hrs by SRB assay; conditions: MDA-MB-468, 48 h; method in brief: as §2
# HL-60(TB) = assay: Cytotoxicity against human HL-60(TB) cells after 48 hrs by SRB assay; conditions: HL-60, 48 h
# Method in brief: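 NCI Developmental Therapeutics Program 60-cell-line screen, second stage: cells exposed to five concentrations (0.01, 0.1, 1, 10 and 100 μM). Growth is plotted against log10 concentration for each line, and GI50, TGI and LC50 are read from the dose-response curves.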
# COLO 205 = assay: Cytotoxicity against human COLO205 cells after 48 hrs by SRB assay; conditions: COLO 205, 48 h; method in brief: as §1
# RPMI-8226 = assay: Cytotoxicity against human RPMI8226 cells after 48 hrs by SRB assay; conditions: RPMI-8226, 48 h; method in brief: as §2
# IGROV-1 = assay: Cytotoxicity against human IGROV1 cells after 48 hrs by SRB assay; conditions: IGROV-1, 48 h; method in brief: as §1
# K562 = assay: Cytotoxicity against human K562 cells after 48 hrs by SRB assay; conditions: K562, 48 h; method in brief: as §1
# SK-MEL-5 = assay: Cytotoxicity against human SK-MEL-5 cells after 48 hrs by SRB assay; conditions: SK-MEL-5, 48 h; method in brief: as §2
# NCI-H23 = assay: Cytotoxicity against human NCI-H23 cells after 48 hrs by SRB assay; conditions: NCI-H23, 48 h; method in brief: as §2
# MDA-MB-435 = assay: Cytotoxicity against human MDA-MB-435 cells after 48 hrs by SRB assay; conditions: MDA-MB-435, 48 h; method in brief: as §2
# HCT-15 = assay: Cytotoxicity against human HCT15 cells after 48 hrs by SRB assay; conditions: HCT-15, 48 h; method in brief: as §1
# [3] = Cytotoxicity against human ovarian cancer cells assessed as growth inhibition after 48 hrs by SRB assay; conditions: Cancer cell lines; method in brief: as §3
# SK-MEL-2 = assay: Cytotoxicity against human SK-MEL-2 cells after 48 hrs by SRB assay; conditions: SK-MEL-2, 48 h; method in brief: as §2
# SNB-19 = assay: Cytotoxicity against human SNB19 cells after 48 hrs by SRB assay; conditions: SNB-19, 48 h; method in brief: as §2
# [4] = Cytotoxicity against human colon cancer cells assessed as growth inhibition after 48 hrs by SRB assay; conditions: Cancer cell lines; method in brief: as §3
# SK-OV-3 = assay: Cytotoxicity against human SKOV3 cells after 48 hrs by SRB assay; conditions: SK-OV-3, 48 h; method in brief: as §2
# CCRF-CEM = assay: Cytotoxicity against human CCRF-CEM cells after 48 hrs by SRB assay; method in brief: as §1
# PC-3 = assay: Cytotoxicity against human PC3 cells after 48 hrs by SRB assay; conditions: PC-3, 48 h; method in brief: as §2
# A498 = assay: Cytotoxicity against human A498 cells after 48 hrs by SRB assay; conditions: A498, 48 h; method in brief: as §1
# [5] = Cytotoxicity against human Hs578T cells after 48 hrs by SRB assay; conditions: Hs-578T; method in brief: as §1
# M14 = assay: Cytotoxicity against human M14 cells after 48 hrs by SRB assay; conditions: M14, 48 h; method in brief: as §1
# ACHN = assay: Cytotoxicity against human ACHN cells after 48 hrs by SRB assay; method in brief: as §1
# HCT-116 = assay: Cytotoxicity against human HCT116 cells after 48 hrs by SRB assay; conditions: HCT-116, 48 h; for CC50: read-out: LC50 (the source's name); method in brief: as §1
compound,measurement,setting,value
O=C1c2ccccc2C(=O)c2c1cc(Sc1ccc(F)cc1F)c1nsnc21,GI50,HOP-92,2.03 µM
same,LC50 (concentration giving 50% net cell kill),HOP-92,16.3 µM
same,TGI,HOP-92,5.01 µM
same,GI50,OVCAR-8,1.58 µM
same,TGI,OVCAR-8,3.63 µM
same,CC50,OVCAR-8,8.34 µM
same,GI50,NCI-H460,25.9 µM
same,LC50 (concentration killing 50% of cells),NCI-H460,> 100 µM
same,TGI,NCI-H460,> 100 µM
same,GI50,[1],19 µM
same,GI50,BT-549,3.99 µM
same,LC50,BT-549,43 µM
same,TGI,BT-549,17.2 µM
same,GI50,[2],5.69 µM
same,GI50,CAKI-1,2.51 µM
same,LC50 (concentration causing 50% net cell kill),CAKI-1,> 100 µM
same,TGI,CAKI-1,7.04 µM
same,GI50,MDA-MB-468,0.45 µM
same,LC50,MDA-MB-468,4.19 µM
same,TGI,MDA-MB-468,1.52 µM
same,GI50,HL-60(TB),2.68 µM
same,LC50,HL-60(TB),> 100 µM
same,TGI,HL-60(TB),7.7 µM
same,GI50,COLO 205,13.7 µM
same,LC50,COLO 205,56.2 µM
same,TGI,COLO 205,27.7 µM
same,GI50,RPMI-8226,2.2 µM
same,LC50,RPMI-8226,63.9 µM
same,TGI,RPMI-8226,8.08 µM
same,GI50,IGROV-1,2.93 µM
same,LC50,IGROV-1,46.6 µM
same,TGI,IGROV-1,10.2 µM
same,GI50,K562,3.32 µM
same,LC50,K562,68.4 µM
same,TGI,K562,11.8 µM
same,GI50,SK-MEL-5,1.41 µM
same,LC50,SK-MEL-5,5.72 µM
same,TGI,SK-MEL-5,2.84 µM
same,GI50,NCI-H23,1.88 µM
same,LC50,NCI-H23,43.1 µM
same,TGI,NCI-H23,6.99 µM
same,GI50,MDA-MB-435,1.94 µM
same,LC50,MDA-MB-435,7.07 µM
same,TGI,MDA-MB-435,3.7 µM
same,GI50,HCT-15,2.84 µM
same,LC50,HCT-15,50 µM
same,TGI,HCT-15,12.9 µM
same,GI50,[3],2.7 µM
same,GI50,SK-MEL-2,2.34 µM
same,LC50,SK-MEL-2,9.41 µM
same,TGI,SK-MEL-2,4.69 µM
same,GI50,SNB-19,13.9 µM
same,LC50,SNB-19,68.6 µM
same,TGI,SNB-19,30.9 µM
same,GI50,[4],7.43 µM
same,GI50,SK-OV-3,2.34 µM
same,LC50,SK-OV-3,13 µM
same,TGI,SK-OV-3,5.08 µM
same,GI50,CCRF-CEM,0.7 µM
same,LC50,CCRF-CEM,57.8 µM
same,TGI,CCRF-CEM,6.35 µM
same,GI50,PC-3,1.96 µM
same,LC50 (concentration killing 50% of cells),PC-3,85.7 µM
same,TGI,PC-3,6.41 µM
same,GI50,A498,2.26 µM
same,LC50 (concentration killing 50% of cells),A498,> 100 µM
same,TGI,A498,58.5 µM
same,GI50,[5],2.81 µM
same,LC50,[5],> 100 µM
same,TGI,[5],> 100 µM
same,GI50,M14,3.72 µM
same,LC50,M14,43 µM
same,TGI,M14,15.8 µM
same,GI50,ACHN,1.85 µM
same,LC50,ACHN,7.14 µM
same,TGI,ACHN,3.63 µM
same,GI50,HCT-116,1.55 µM
same,TGI,HCT-116,3.22 µM
same,CC50,HCT-116,6.69 µM
O=C1c2ccccc2C(=O)c2c1cc(Sc1cccc(Cl)c1)c1nsnc21,GI50,HOP-92,2.3 µM
same,LC50 (concentration giving 50% net cell kill),HOP-92,15.8 µM
same,TGI,HOP-92,5.23 µM
same,GI50,OVCAR-8,0.59 µM
same,TGI,OVCAR-8,2.26 µM
same,CC50,OVCAR-8,6.81 µM
same,GI50,NCI-H460,4.29 µM
same,LC50 (concentration killing 50% of cells),NCI-H460,75.8 µM
same,TGI,NCI-H460,18.9 µM
same,GI50,[1],5.84 µM
same,GI50,BT-549,3.27 µM
same,LC50,BT-549,40.3 µM
same,TGI,BT-549,15.1 µM
same,GI50,[2],4.47 µM
same,GI50,CAKI-1,2.67 µM
same,LC50 (concentration causing 50% net cell kill),CAKI-1,> 100 µM
same,TGI,CAKI-1,9.15 µM
same,GI50,MDA-MB-468,0.95 µM
same,LC50,MDA-MB-468,5.1 µM
same,TGI,MDA-MB-468,2.23 µM
same,GI50,HL-60(TB),2.51 µM
same,LC50,HL-60(TB),> 100 µM
same,TGI,HL-60(TB),6.71 µM
same,GI50,COLO 205,20 µM
same,LC50,COLO 205,61.3 µM
same,TGI,COLO 205,35 µM
same,GI50,RPMI-8226,1.42 µM
same,LC50,RPMI-8226,> 100 µM
same,TGI,RPMI-8226,6.32 µM
same,GI50,IGROV-1,2.07 µM
same,LC50,IGROV-1,26.7 µM
same,TGI,IGROV-1,5.37 µM
same,GI50,K562,2.41 µM
same,LC50,K562,> 100 µM
same,TGI,K562,7.27 µM
same,GI50,SK-MEL-5,0.99 µM
same,LC50,SK-MEL-5,4.87 µM
same,TGI,SK-MEL-5,2.21 µM
same,GI50,NCI-H23,1 µM
same,LC50,NCI-H23,22.8 µM
same,TGI,NCI-H23,3.58 µM
same,GI50,MDA-MB-435,1.53 µM
same,LC50,MDA-MB-435,7.24 µM
same,TGI,MDA-MB-435,3.33 µM
same,GI50,HCT-15,2.71 µM
same,LC50,HCT-15,47.1 µM
same,TGI,HCT-15,11.3 µM
same,GI50,[3],1.52 µM
same,GI50,SK-MEL-2,2.34 µM
same,LC50,SK-MEL-2,9.87 µM
same,TGI,SK-MEL-2,4.81 µM
same,GI50,SNB-19,8.64 µM
same,LC50,SNB-19,47.1 µM
same,TGI,SNB-19,21.2 µM
same,GI50,[4],10.5 µM
same,GI50,SK-OV-3,3.97 µM
same,LC50,SK-OV-3,34.8 µM
same,TGI,SK-OV-3,12.1 µM
same,GI50,CCRF-CEM,0.56 µM
same,LC50,CCRF-CEM,> 100 µM
same,TGI,CCRF-CEM,6.26 µM
same,GI50,PC-3,2.27 µM
same,LC50 (concentration killing 50% of cells),PC-3,69.9 µM
same,TGI,PC-3,11.8 µM
same,GI50,A498,13 µM
same,LC50 (concentration killing 50% of cells),A498,6.54 µM
same,TGI,A498,29.2 µM
same,GI50,[5],1.97 µM
same,LC50,[5],> 100 µM
same,TGI,[5],6.55 µM
same,GI50,M14,1.66 µM
same,LC50,M14,6.94 µM
same,TGI,M14,3.39 µM
same,GI50,ACHN,1.62 µM
same,LC50,ACHN,6.63 µM
same,TGI,ACHN,3.27 µM
same,GI50,HCT-116,0.44 µM
same,TGI,HCT-116,2.66 µM
same,CC50,HCT-116,16.3 µM
